From ChEMBL document CHEMBL4364334, “Synthesis, biological evaluation and molecular modeling of novel selective COX-2 inhibitors: sulfide, sulfoxide, and sulfone derivatives of 1,5-diarylpyrrol-3-substituted scaffold” (Bioorg Med Chem, 2019)

Assays:
[1] = molecular target: T1, Prostaglandin G/H synthase 1 (Mus musculus, UniProt P22437); assay: Inhibition of COX-1 in mouse J774 cells assessed as inhibition of PEG2 production using arachidonic acid as substrate pretreated for 15 mins followed by substrate addition measured after 30 mins by radioimmuno assay; assay type: cell-based
T1 sequence (P22437 whole entry): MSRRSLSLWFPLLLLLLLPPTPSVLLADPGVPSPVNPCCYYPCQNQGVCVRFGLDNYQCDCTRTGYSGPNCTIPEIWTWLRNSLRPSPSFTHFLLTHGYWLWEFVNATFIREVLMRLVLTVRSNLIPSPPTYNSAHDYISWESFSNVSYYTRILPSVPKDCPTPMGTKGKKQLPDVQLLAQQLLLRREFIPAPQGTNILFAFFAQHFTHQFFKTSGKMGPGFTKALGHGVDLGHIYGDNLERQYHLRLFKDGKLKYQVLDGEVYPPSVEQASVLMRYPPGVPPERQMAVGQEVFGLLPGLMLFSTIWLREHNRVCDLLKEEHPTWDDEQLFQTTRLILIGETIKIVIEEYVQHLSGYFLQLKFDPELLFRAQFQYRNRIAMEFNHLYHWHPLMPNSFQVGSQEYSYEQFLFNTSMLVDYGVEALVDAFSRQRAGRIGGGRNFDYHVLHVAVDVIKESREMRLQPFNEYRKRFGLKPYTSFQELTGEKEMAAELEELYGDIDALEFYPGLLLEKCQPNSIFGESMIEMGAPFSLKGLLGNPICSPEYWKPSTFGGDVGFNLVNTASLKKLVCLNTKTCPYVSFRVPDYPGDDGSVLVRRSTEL
Method in brief: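 Murine J774 macrophages were adhered 2 h at 37 °C in 5% CO2 and given fresh medium. They were pretreated 15 min with compound (10 µM; 0.1–1 µM when inhibition exceeded 50%), then incubated 30 min at 37 °C with 15 µM arachidonic acid. Supernatant PGE2 was measured by RIA. Values are means of 3 experiments of % inhibition versus control, with IC50 from a sigmoidal variable-slope fit.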

[2] = organism: Mus musculus; assay: Selectivity index, ratio of IC50 for inhibition of COX-1 in mouse J774 cells to IC50 for inhibition of COX-2 in LPS-induced mouse J774 cells; assay type: cell-based
[3] = molecular target: T2, Prostaglandin G/H synthase 2 (Mus musculus, UniProt Q05769); assay: Inhibition of COX-2 in LPS-induced mouse J774 cells assessed as inhibition of PEG2 production after 24 hrs by radioimmuno assay; assay type: cell-based
T2 sequence (Q05769 whole entry): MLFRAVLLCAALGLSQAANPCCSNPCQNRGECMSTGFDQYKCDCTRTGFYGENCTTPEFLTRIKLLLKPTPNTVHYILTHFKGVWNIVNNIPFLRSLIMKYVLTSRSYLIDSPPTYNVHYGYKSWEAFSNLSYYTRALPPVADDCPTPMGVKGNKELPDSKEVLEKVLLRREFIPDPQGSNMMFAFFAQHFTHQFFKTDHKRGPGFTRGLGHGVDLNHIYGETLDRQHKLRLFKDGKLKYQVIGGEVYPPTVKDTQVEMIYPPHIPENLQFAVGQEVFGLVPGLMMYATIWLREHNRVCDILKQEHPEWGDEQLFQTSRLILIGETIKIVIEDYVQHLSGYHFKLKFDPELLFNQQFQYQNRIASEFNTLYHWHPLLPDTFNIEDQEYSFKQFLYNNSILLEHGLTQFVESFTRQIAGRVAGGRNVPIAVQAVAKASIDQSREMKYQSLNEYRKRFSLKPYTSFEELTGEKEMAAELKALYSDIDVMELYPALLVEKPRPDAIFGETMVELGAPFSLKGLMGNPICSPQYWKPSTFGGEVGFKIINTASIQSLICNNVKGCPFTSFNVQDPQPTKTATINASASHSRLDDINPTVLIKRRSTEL

[4] = system: Mus musculus; assay: Antinociceptive activity in Swiss albino mouse model of acetic-acid-induced writhing assessed as inhibition of writhing numbers at 20 mg/kg, po measured starting 5 mins post acetic acid challenge for 10 mins (reference value: 30.5 +/- 3.7)
[5] = system: Rattus norvegicus; assay: (§1) Anti-inflammatory activity in rat assessed as effect on carrageenan-induced hyperalgesia by measuring paw pressure tolerance at 20 mg/kg, po administered as single dose preincubated with carrageenan for 4 hrs and followed by compound treatment and measured after 30 mins by paw-pressure test (reference value: 33.9 +/- 3.7 g); assay type: functional
[6] = system: Rattus norvegicus; assay: as §1, with “60” for “30”, “37.2” for “33.9”, “3.5” for “3.7”; assay type: functional
[7] = system: Mus musculus; assay: Antinociceptive activity in Swiss albino mouse model of acetic-acid-induced writhing assessed as inhibition of writhing numbers at 10 mg/kg, po measured starting 5 mins post acetic acid challenge for 10 mins (reference value: 30.5 +/- 3.7)
[8] = system: Rattus norvegicus; assay: as §1, with “90” for “30”, “36.7” for “33.9”, “4” for “3.7”; assay type: functional
[9] = system: Rattus norvegicus; assay: Antiinflammatory activity in rat assessed as inhibition of carrageenan-induced paw edema by measuring paw volume at 20 mg/kg, po administered as single dose preincubated with carrageenan for 4 hrs and followed by compound treatment and measured after 1 hr by plethysmometer relative to untreated control; assay type: functional
[10] = system: Rattus norvegicus; assay: Antiinflammatory activity in rat assessed as effect on carrageenan-induced paw edema by measuring paw volume at 20 mg/kg, po administered as single dose preincubated with carrageenan for 4 hrs and followed by compound treatment and measured after 30 mins by plethysmometer (reference value: 2.78 +/- 0.09 ml); assay type: functional
[11] = system: Mus musculus; assay: Antinociceptive activity in Swiss albino mouse model of acetic-acid-induced writhing assessed as inhibition of writhing numbers at 40 mg/kg, po measured starting 5 mins post acetic acid challenge for 10 mins (reference value: 30.5 +/- 3.7)

CCC[S+]([O-])CCc1cc(-c2ccc(S(C)(=O)=O)cc2)n(-c2ccccc2)c1C (centres undefined)
IC50 [1]: > 10 µM | Ratio IC50 [2]: > 167 | IC50 [3]: 60 nM

CCCSCCc1cc(-c2ccc(S(C)(=O)=O)cc2)n(-c2cccc(F)c2)c1C
IC50 [1]: > 10 µM | Activity [4]: 23.4 | Activity [5]: 41.5 g | Ratio IC50 [2]: > 24 | Activity [6]: 38.8 g | Activity [7]: 30.3 | Activity [8]: 37.2 g | inhibition in vivo at 20 mg/kg [9]: 100% | IC50 [3]: 285 nM | Activity [10]: 1.74 mL | Activity [11]: 23.7

CCCS(=O)(=O)CCc1cc(-c2ccc(S(C)(=O)=O)cc2)n(-c2ccccc2)c1C
IC50 [1]: > 10 µM | Ratio IC50 [2]: > 294 | IC50 [3]: 34 nM

CCCSCCc1cc(-c2ccc(S(C)(=O)=O)cc2)n(-c2ccccc2)c1C
IC50 [1]: > 10 µM | Activity [4]: 25.9 | Activity [5]: 46 g | Ratio IC50 [2]: > 714 | Activity [6]: 40.3 g | Activity [7]: 32.6 | Activity [8]: 40.2 g | inhibition in vivo at 20 mg/kg [9]: 100% | IC50 [3]: 14 nM | Activity [10]: 1.69 mL | Activity [11]: 26.4

CCC[S+]([O-])CCc1cc(-c2ccc(S(C)(=O)=O)cc2)n(-c2ccc(F)cc2)c1C (centres undefined)
IC50 [1]: > 10 µM | Activity [4]: 23.4 | Activity [5]: 53.5 g | Ratio IC50 [2]: > 250 | Activity [6]: 42.5 g | Activity [7]: 28.8 | Activity [8]: 38.2 g | inhibition in vivo at 20 mg/kg [9]: 100% | IC50 [3]: 40 nM | Activity [10]: 1.55 mL | Activity [11]: 20.3

Cc1c(CCOCCO)cc(-c2ccc(S(C)(=O)=O)cc2)n1-c1ccc(F)cc1
IC50 [1]: > 10 µM

CCCSCCc1cc(-c2ccc(S(C)(=O)=O)cc2)n(-c2ccc(F)cc2)c1C
IC50 [1]: > 10 µM | Activity [4]: 17.4 | Activity [5]: 57.3 g | Ratio IC50 [2]: > 909 | Activity [6]: 50.4 g | Activity [7]: 28.7 | Activity [8]: 41.9 g | inhibition in vivo at 20 mg/kg [9]: 100% | IC50 [3]: 11 nM | Activity [10]: 1.75 mL | Activity [11]: 15.9

CCCS(=O)(=O)CCc1cc(-c2ccc(S(C)(=O)=O)cc2)n(-c2ccc(F)cc2)c1C
IC50 [1]: > 10 µM | Ratio IC50 [2]: > 227 | IC50 [3]: 44 nM
